What was measured:
[1] = Minimal drug concentration necessary to inhibit incorporation of [3H]thymidine in U937 Leukemia cells; assay type: functional, cell-based, Homo sapiens
L1210 [2] = experiment: Antitumor activity in mice bearing L1210 Leukemia at the dose of 30 ug/kg; survivors for 30 days was reported; assay type: functional, Mus musculus
L1210 [3] = experiment: Antitumor activity was tested in BDF1 male mice bearing L1210 Leukemia, at the dose of 42 ug/kg; survivors for 30 days was reported; assay type: functional, Mus musculus
Summary of the method: (§1)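 Male BDF1 mice, 4-6 weeks old, 6 per group, were given 10⁵ L1210 cells ip on day 0. Drug in DMF was diluted in 30% DMSO/0.5% glucose and given ip on days 1, 5 and 9. %ILS = (T/C − 1) × 100 on median survival of dying animals only; 30-day survivors noted separately. Group weight change was taken from day 0 to the lowest-weight day.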

L1210 [4] = experiment: Antitumor activity was tested in BDF1 male mice bearing L1210 Leukemia, at the dose of 70 ug/kg; activity expressed as 30-day survivors; assay type: functional, Mus musculus; summary of the method: as §1
L1210 [5] = experiment: Antitumor activity was tested in BDF1 male mice bearing L1210 Leukemia, at the dose of 25 ug/kg; survivors for 30 days was reported; assay type: functional, Mus musculus; summary of the method: as §1
L1210 [6] = experiment: Antitumor activity was tested in Mice (bearing L1210 leukemia) and body weight change between days 0 and days 12 (when the animal weight was the lowest) was estimated at a dose of 42 ug/kg; assay type: functional, Mus musculus; summary of the method: as §1
L1210 [7] = experiment: Antitumor activity was tested in mice (bearing L1210 leukemia) and body weight change between days 0 and days 12 (when the animal weight was the lowest) was estimated at a dose of 25 ug/kg; assay type: functional, Mus musculus; summary of the method: as §1
Mus musculus [8] = experiment: Anti tumor activity was tested in mice and percent increase of life span at a dose of 70 ug/kg; assay type: functional; summary of the method: as §1
Mus musculus [9] = experiment: Antitumor activity was tested in mice and percent increase of life span at a dose of 25 ug/kg was reported; assay type: functional
Mus musculus [10] = experiment: Hematological effects in female CDF1 mice at the dose of 50ug/Kg, in white blood cells; assay type: functional
Summary of the method: (§2)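 Non-tumour-bearing female CDF1 mice, 10 per group. Drug was dissolved in DMSO, diluted in 30% DMSO/0.5% glucose, and given as a single ip dose on day 1. Blood was sampled on day 27 for WBC, platelet, RBC and MCHC measurements. Values are medians of 10 mice, with saline or vehicle controls.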

[11] = Hematological effects in female CDF1 mice platelet cells at the dose of 50ug/Kg, in platelets; assay type: functional, Mus musculus; summary of the method: as §2
[12] = Compound was administered to non-tumor bearing female CDF1 mice to estimate Mean corpuscular hemoglobin concentration (MCHC); assay type: functional, Mus musculus
Summary of the method: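 Non-tumor-bearing female CDF1 mice, 10 per group, received one ip dose on day 1 (DMSO stock diluted in 30% DMSO/0.5% glucose). Blood was sampled on day 27 for hematology, including MCHC; values are medians of 10 mice.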

[13] = Hematological effects in female CDF1 mice RBCs at the dose of 50ug/Kg, in red blood cells; assay type: functional, Mus musculus, Erythrocyte; summary of the method: as §2
Mus musculus [14] = experiment: Anti tumor activity was tested in mice and percent increase of life span at a dose of 42 ug/kg; assay type: functional; summary of the method: as §1
L1210 [15] = experiment: Antitumor activity was tested in Mice (bearing L1210 leukemia) and body weight change between days 0 and days 12 (when the animal weight was the lowest) was estimated at a dose of 70 ug/kg; assay type: functional, Mus musculus; summary of the method: as §1
Mus musculus [16] = species: Mus musculus; experiment: Antitumor activity in mice bearing L1210 leukemia at a dose of 30 ug / kg; assay type: functional
Summary of the method: (§3)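 Female CDF1 mice, 10 per group, got 100 L1210 cells ip on day 0. Drug in DMSO was diluted with 30% DMSO in 0.5% glucose and dosed ip on days 1, 5 and 9. Long-term (60-day) survivors are given as percent of the group.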

Mus musculus [17] = species: Mus musculus; experiment: Mean corpuscular hemoglobin concentration (MCHC); assay type: functional; summary of the method: as §2
Mus musculus [18] = species: Mus musculus; experiment: Hematological effects in female CDF1 mice, in red blood cells; assay type: functional
Summary of the method: (§4)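 Non-tumor-bearing female CDF1 mice, 10 per group. Drugs were dissolved in DMSO, diluted in 30% DMSO/0.5% glucose, and given as a single ip dose on day 1 (doses per kg). Blood was sampled on day 27 for WBC, platelet, RBC and MCHC counts. Values are medians of 10 mice.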

Mus musculus [19] = species: Mus musculus; experiment: (§5) Hematological effects in female CDF1 mice at the dose of 30 mg, in white blood cells; assay type: functional; summary of the method: as §4
Mus musculus [20] = species: Mus musculus; experiment: Hematological effects in female CDF1 mice, in platelets; assay type: functional; summary of the method: as §4
Mus musculus [21] = species: Mus musculus; experiment: Hematological effects in female CDF1 mice at the dose of 30mg, in red blood cells; assay type: functional; summary of the method: as §2
Mus musculus [22] = species: Mus musculus; experiment: Hematological effects in female CDF1 mice at the dose of 30 mg, in platelet cells; assay type: functional; summary of the method: as §2
Mus musculus [23] = species: Mus musculus; experiment: (§6) Hematological effects in female CDF1 mice at the dose of […], in red blood cells
Mus musculus [24] = species: Mus musculus; experiment: as §5; assay type: functional; summary of the method: as §2; remark: listed apart in the source
Mus musculus [25] = species: Mus musculus; experiment: animal or person
Mus musculus [26] = species: Mus musculus; experiment: Antitumor activity in mice bearing B16BL6 melanoma at a dose of 10(ug/mL); survivors for 90 days was reported; assay type: functional
Summary of the method: (§7)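 B16BL6 cells were cultured as monolayers, and 10⁶ cells were injected ip on day 0 into female BDF1 mice (4-6 weeks, 8 per group). Drug in dimethylacetamide was diluted in DMA/Cremophor/water (1:5:44) and 0.1 mL given ip on days 1, 5 and 9. %ILS came from median survival of dying animals; 90-day survivors were counted; mean weight change covered days 1-10.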

Mus musculus [27] = species: Mus musculus; experiment: Antitumor activity in mice bearing B16BL6 melanoma at a dose of 5(ug/mL); survivors for 90 days was reported; assay type: functional; summary of the method: as §7
Mus musculus [28] = species: Mus musculus; experiment: Mean body weight change between days 1 and 10; assay type: functional
Summary of the method: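 Female BDF1 mice (4-6 weeks old, 8 per group) were inoculated ip with 10⁶ B16BL6 melanoma cells on day 0. Drugs in dimethylacetamide were diluted in DMA:Cremophor:water (1:5:44) and given ip at 0.1 mL on days 1, 5 and 9 (doses per kg). Read-outs were %ILS = (T/C − 1) × 100 on median survival of dying animals only, mean body weight change from day 1 to day 10 (g/mouse), and 90-day survivors.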

Mus musculus [29] = species: Mus musculus; experiment: as §6; assay type: functional; summary of the method: as §4
Mus musculus [30] = species: Mus musculus; experiment: Hematological effects in female CDF1 mice at the dose of […], in platelets; assay type: functional; summary of the method: as §4
Mus musculus [31] = experiment: Antitumor activity in female CDF1 mice bearing L1210 Leukemia at the dose of 30 ug/kg and survivors (60-day) was expressed; assay type: functional; summary of the method: as §3

In the case of `CC(=O)Nc1ccc2oc(C(=O)Nc3ccc4[nH]c(C(=O)N5CC(CCl)c6c5cc(O)c5ccccc65)cc4c3)cc2c1` (configuration not stated), the IC50 [1] is reported as 0.4 nM.

`CC(=O)Nc1ccc2oc(C(=O)Nc3ccc4[nH]c(C(=O)N5CC6CC67C5=CC(=O)c5ccccc57)cc4c3)cc2c1` (configuration not stated) showed a No. of survivors (L1210 [2]) of 60, a No. of survivors (L1210 [3]) of 1 and a No. of survivors (L1210 [4]) of 0. For the same compound, the No. of survivors (L1210 [5]) was 0, the Weight change (L1210 [6]) was 18% and the Weight change (L1210 [7]) was 23%. For the same compound, the ILS at 0.07 mg/kg (Mus musculus [8]) was 93%, the ILS at 0.025 mg/kg (Mus musculus [9]) was 53% and the WBC (Mus musculus [10]) was 13.95 10e3 ul-1. For the same compound, the IC50 [1] was 0.2 nM, the Platelet [11] was 1.01 10e6 ul-1 and the MCHC [12] was 35.5 g/dL. For the same compound, the RBC [13] was 7.81 10e6 ul-1, the ILS at 0.042 mg/kg (Mus musculus [14]) was 80% and the Weight change (L1210 [15]) was -15%.

Compound `CC(=O)Nc1ccc2[nH]c(C(=O)N3CC(CCl)c4c3cc(O)c3ccccc43)cc2c1` (configuration not stated) has an IC50 [1] of 3 nM.

`CCCC(=O)Nc1ccc2oc(C(=O)Nc3ccc4[nH]c(C(=O)N5CC(CCl)c6c5cc(O)c5ccccc65)cc4c3)cc2c1` (configuration not stated) showed a Survivors (Mus musculus [16]) of 20% and an IC50 [1] of 0.008 nM.

In the case of `CC(=O)Nc1ccc2[nH]c(/C=C/C(=O)N3CC(CCl)c4c3cc(O)c3ccccc43)cc2c1` (configuration not stated), the IC50 [1] is reported as 0.9 nM.

For `C[S+](C)[O-].OC[C@H]1O[C@H](O)[C@H](O)[C@@H](O)[C@@H]1O`, the MCHC (Mus musculus [17]) was 34.45 g/dL, the RBC (Mus musculus [18]) was 8.5 10e6 ul-1 and the WBC (Mus musculus [19]) was 12.85 10e3 ul-1. The Platelet (Mus musculus [20]) was 1.16 10e6 ul-1.

In the case of `CS(=O)(=O)OCCCCOS(C)(=O)=O` [BUSULFAN], the RBC (Mus musculus [21]) is reported as 8.45 10e6 ul-1, the WBC (Mus musculus [19]) is reported as 7 10e3 ul-1 and the Platelet (Mus musculus [22]) is reported as 0.71 10e6 ul-1.

In the case of `O=P1(N(CCCl)CCCl)NCCCO1` (configuration not stated) [CYCLOPHOSPHAMIDE ANHYDROUS], the RBC (Mus musculus [23]) is reported as 7.67 10e6 ul-1, the WBC (Mus musculus [24]) is reported as 11.22 10e3 ul-1 and the ILS at 0.125 mg/kg (Mus musculus [25]) is reported as 173%.

Work on `COc1cccc2c1C(=O)c1c(O)c3c(c(O)c1C2=O)C[C@@](O)(C(=O)CO)C[C@@H]3O[C@H]1C[C@H](N)[C@H](O)[C@H](C)O1` [DOXORUBICIN] yielded a No. of survivors (Mus musculus [26]) of 2, a No. of survivors (Mus musculus [27]) of 0 and a Weight (Mus musculus [28]) of 0.5 g.

In the case of `O=c1[nH]cc(F)c(=O)[nH]1` [FLUOROURACIL], the MCHC (Mus musculus [17]) is reported as 35.4 g/dL, the RBC (Mus musculus [21]) is reported as 8.82 10e6 ul-1 and the WBC (Mus musculus [19]) is reported as 12.4 10e3 ul-1. The Platelet (Mus musculus [22]) was 1.24 10e6 ul-1.

In the case of `CC(=O)O[C@H]1C(=O)[C@@]2(C)[C@H]([C@H](OC(=O)c3ccccc3)[C@]3(O)C[C@H](OC(=O)[C@H](O)[C@@H](NC(=O)c4ccccc4)c4ccccc4)C(C)=C1C3(C)C)[C@]1(OC(C)=O)CO[C@@H]1C[C@@H]2O` [PACLITAXEL], the MCHC (Mus musculus [17]) is reported as 36.5 g/dL, the RBC (Mus musculus [29]) is reported as 8.33 10e6 ul-1 and the WBC (Mus musculus [24]) is reported as 13.4 10e3 ul-1. For the same compound, the Platelet (Mus musculus [30]) was 1.04 10e6 ul-1 and the Survivors (Mus musculus [31]) was 0%.
